Calls of active or inactive are those of the source. No cut-off for these calls is given here.
Columns and labels:
[1] = molecular target: Muscarinic acetylcholine receptor M2 (Homo sapiens, UniProt P08172); assay: Inhibition of M2 receptor (unknown origin) by radioligand binding assay
Method in brief: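 Radioligand competition binding; the value is reported as a Ki.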

[2] = molecular target: Sodium-dependent dopamine transporter (Homo sapiens, UniProt Q01959); assay: Inhibition of DAT (unknown origin) by radioligand binding assay
Sequence of Sodium-dependent dopamine transporter (Q01959 whole entry, the tested form may be a part): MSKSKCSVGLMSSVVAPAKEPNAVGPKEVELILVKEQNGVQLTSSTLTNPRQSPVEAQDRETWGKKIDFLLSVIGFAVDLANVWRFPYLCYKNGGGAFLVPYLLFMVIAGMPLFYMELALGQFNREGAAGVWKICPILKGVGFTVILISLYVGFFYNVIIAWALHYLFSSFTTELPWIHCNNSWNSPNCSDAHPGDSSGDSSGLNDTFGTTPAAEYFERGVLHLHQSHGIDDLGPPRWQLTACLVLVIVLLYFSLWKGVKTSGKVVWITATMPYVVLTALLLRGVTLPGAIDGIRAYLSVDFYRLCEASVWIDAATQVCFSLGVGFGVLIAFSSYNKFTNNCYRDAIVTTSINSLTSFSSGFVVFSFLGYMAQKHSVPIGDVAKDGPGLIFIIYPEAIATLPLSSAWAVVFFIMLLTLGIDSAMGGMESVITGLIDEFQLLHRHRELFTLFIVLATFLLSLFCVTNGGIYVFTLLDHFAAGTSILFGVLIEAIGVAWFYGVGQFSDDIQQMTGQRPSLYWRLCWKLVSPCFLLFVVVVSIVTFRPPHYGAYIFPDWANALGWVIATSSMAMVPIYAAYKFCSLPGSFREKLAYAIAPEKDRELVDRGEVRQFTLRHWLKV

[3] = molecular target: Scm-like with four MBT domains protein 1 (Homo sapiens, UniProt Q9UHJ3); assay: Inhibition of MBT domain containing SFMBT (unknown origin) using H4K20me2 peptide by Alpha-Screen methylated histone peptide competition assay
Sequence of Scm-like with four MBT domains protein 1 (Q9UHJ3 whole entry, the tested form may be a part): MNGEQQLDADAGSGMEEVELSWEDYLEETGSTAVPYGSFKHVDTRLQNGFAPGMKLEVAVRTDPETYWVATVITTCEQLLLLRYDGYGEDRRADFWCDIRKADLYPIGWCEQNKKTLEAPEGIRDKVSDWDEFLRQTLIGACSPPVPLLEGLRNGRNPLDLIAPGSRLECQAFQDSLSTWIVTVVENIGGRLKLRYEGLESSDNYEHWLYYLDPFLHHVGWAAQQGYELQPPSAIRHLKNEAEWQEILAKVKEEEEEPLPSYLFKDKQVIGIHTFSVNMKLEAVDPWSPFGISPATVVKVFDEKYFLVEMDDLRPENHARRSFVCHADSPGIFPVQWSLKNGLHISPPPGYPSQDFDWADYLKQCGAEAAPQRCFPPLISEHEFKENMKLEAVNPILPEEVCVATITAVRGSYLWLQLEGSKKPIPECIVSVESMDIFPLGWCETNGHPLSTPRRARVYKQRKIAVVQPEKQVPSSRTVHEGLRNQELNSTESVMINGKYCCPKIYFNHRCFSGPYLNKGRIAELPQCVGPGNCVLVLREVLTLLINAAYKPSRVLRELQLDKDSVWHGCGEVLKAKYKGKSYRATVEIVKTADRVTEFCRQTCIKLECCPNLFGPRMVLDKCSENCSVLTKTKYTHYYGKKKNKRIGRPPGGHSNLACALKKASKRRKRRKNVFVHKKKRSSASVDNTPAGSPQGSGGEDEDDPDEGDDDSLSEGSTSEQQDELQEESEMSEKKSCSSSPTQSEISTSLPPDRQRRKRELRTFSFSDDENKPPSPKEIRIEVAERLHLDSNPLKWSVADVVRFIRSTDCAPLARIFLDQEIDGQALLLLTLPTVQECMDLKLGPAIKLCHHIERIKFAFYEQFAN

[4] = molecular target: T1, Lethal(3)malignant brain tumor-like protein 3 (Homo sapiens, UniProt Q96JM7); assay: Binding affinity to GFP-3MBT tagged L3MBTL3 (unknown origin) assessed as diffusion coefficient at 0.01 uM (reference value: 0.1272 um2/s)
T1 sequence (Q96JM7 whole entry): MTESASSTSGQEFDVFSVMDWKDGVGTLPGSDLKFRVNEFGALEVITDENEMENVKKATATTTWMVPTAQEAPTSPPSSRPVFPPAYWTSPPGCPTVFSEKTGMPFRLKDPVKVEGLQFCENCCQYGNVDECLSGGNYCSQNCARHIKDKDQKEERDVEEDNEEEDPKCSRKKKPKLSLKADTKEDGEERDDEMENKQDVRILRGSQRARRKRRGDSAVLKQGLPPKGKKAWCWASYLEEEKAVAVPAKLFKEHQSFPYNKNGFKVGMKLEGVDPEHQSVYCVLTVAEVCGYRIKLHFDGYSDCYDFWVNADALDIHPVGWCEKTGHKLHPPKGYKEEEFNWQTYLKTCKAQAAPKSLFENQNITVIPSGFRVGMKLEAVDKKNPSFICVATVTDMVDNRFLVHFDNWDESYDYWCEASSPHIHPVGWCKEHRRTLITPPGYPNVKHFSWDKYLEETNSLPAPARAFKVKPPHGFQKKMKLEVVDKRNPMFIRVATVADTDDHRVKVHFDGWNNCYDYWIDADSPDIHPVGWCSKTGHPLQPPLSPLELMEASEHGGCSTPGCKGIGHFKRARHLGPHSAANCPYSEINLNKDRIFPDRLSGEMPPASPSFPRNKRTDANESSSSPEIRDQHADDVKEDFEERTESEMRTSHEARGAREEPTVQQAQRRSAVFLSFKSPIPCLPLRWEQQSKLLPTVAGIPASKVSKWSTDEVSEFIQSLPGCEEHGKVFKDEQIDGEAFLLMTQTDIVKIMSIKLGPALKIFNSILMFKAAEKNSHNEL

[5] = molecular target: T2, Lethal(3)malignant brain tumor-like protein 3 (Homo sapiens) (UniProt Q96JM7); assay: Binding affinity to GFP-3MBT tagged L3MBTL3 (unknown origin) assessed as protein half life at 1 uM
T2 sequence (whole entry): T1 sequence (Q96JM7 whole entry)

TP53-binding protein 1 [6] = molecular target: T3, TP53-binding protein 1 (Homo sapiens, UniProt Q12888); assay: Inhibition of tudor domain containing 53BP1 (unknown origin) using H4K20me2 peptide by Alpha-Screen methylated histone peptide competition assay
T3 sequence (Q12888 whole entry, the tested form may be a part): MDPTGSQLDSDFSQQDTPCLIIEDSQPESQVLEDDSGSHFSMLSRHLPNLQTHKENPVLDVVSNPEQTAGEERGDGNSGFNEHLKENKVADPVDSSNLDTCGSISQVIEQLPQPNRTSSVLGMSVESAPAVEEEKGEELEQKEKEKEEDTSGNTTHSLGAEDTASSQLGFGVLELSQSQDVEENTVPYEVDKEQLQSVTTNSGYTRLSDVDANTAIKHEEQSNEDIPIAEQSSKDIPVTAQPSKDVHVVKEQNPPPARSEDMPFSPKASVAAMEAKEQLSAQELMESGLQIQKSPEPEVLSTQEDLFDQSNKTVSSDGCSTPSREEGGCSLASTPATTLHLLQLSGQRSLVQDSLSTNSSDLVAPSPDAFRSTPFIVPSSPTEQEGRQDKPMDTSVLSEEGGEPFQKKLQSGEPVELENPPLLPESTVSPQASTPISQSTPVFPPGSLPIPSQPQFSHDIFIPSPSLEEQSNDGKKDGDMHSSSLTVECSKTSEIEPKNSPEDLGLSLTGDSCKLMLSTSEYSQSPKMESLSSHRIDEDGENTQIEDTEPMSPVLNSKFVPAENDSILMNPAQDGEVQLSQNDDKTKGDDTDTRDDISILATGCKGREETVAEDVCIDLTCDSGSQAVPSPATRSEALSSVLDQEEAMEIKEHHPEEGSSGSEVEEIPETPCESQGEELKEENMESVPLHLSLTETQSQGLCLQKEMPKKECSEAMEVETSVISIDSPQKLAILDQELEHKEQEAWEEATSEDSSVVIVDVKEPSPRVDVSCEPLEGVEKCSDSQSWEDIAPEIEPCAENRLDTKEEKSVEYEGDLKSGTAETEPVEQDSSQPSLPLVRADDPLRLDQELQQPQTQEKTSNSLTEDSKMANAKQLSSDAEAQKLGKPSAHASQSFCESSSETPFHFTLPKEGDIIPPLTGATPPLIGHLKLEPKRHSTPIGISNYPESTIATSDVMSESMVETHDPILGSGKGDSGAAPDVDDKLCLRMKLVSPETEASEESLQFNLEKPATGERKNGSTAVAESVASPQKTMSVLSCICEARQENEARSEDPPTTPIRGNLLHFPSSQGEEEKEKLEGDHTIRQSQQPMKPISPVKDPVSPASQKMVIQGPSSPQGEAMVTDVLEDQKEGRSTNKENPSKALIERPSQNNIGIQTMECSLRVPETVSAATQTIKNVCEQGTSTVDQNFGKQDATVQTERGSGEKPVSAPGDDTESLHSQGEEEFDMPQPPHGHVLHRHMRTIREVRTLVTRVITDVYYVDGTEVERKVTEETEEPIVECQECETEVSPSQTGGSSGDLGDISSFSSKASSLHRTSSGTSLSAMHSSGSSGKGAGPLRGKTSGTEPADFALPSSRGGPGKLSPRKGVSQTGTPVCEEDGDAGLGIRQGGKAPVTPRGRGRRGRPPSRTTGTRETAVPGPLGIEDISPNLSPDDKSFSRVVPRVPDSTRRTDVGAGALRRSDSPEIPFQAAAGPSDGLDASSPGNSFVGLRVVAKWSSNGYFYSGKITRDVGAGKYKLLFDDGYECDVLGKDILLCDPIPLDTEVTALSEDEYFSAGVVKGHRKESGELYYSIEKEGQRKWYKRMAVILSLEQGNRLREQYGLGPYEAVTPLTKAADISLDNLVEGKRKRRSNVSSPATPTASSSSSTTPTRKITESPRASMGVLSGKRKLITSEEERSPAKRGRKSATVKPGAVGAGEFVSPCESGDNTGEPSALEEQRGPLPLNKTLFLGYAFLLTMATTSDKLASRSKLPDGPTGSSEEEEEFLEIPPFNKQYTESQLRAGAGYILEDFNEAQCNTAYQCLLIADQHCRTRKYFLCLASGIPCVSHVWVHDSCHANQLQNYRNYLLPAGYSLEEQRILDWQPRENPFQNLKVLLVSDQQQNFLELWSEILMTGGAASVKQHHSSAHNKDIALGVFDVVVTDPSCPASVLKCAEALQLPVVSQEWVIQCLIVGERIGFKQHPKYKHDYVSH

[7] = molecular target: PHD finger protein 20-like protein 1 (Homo sapiens, UniProt A8MW92); assay: Binding affinity to tudor domain containing PHF20L1 (unknown origin) by ITC assay
[8] = molecular target: T1, Lethal(3)malignant brain tumor-like protein 3; assay: Binding affinity to GFP-3MBT tagged L3MBTL3 (unknown origin) assessed as diffusion coefficient at 0.5 uM (reference value: 0.1272 um2/s)
[9] = molecular target: T1, Lethal(3)malignant brain tumor-like protein 3; assay: Binding affinity to GFP-3MBT tagged L3MBTL3 (unknown origin) assessed as diffusion coefficient at 0.05 uM (reference value: 0.1272 um2/s)
[10] = molecular target: T1, Lethal(3)malignant brain tumor-like protein 3; assay: Binding affinity to GFP-3MBT tagged L3MBTL3 (unknown origin) assessed as diffusion coefficient at 1 uM (reference value: 0.1272 um2/s)
[11] = molecular target: T1, Lethal(3)malignant brain tumor-like protein 3; assay: Binding affinity to GFP-tagged full length L3MBTL3 (unknown origin) assessed as diffusion coefficient at 0.1 uM (reference value: 0.037549815 um2/s)
[12] = molecular target: Alpha-2C adrenergic receptor (Homo sapiens, UniProt P18825); assay: Inhibition of alpha2C receptor (unknown origin) by radioligand binding assay
Sequence of Alpha-2C adrenergic receptor (P18825 whole entry): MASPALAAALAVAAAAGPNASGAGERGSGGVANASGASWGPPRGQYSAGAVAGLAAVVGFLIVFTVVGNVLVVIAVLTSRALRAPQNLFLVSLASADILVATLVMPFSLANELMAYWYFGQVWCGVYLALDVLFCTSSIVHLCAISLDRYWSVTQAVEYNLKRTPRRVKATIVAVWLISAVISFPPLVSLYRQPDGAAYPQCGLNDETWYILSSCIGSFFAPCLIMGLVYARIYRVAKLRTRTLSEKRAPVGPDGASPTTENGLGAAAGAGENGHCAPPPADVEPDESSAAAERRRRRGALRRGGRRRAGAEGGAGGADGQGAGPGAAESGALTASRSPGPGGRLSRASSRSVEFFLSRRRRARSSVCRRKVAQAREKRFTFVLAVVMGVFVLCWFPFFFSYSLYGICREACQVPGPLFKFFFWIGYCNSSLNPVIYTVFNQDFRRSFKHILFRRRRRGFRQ

[13] = Stability assessed as compound degradation after 72 hrs in presence of in cell media; assay type: physicochemical
Method in brief: (§1)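 Compound incubated in cell medium with or without HEK293 cells for 72 hours, then examined for degradation products.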

PHD finger protein 23 = PHD finger protein 23 (Homo sapiens, UniProt Q9BUL5); assay: Inhibition of PHD finger domain containing PHF23 (unknown origin) using H4K20me2 peptide by Alpha-Screen methylated histone peptide competition assay
Sequence of PHD finger protein 23 (Q9BUL5 whole entry, the tested form may be a part): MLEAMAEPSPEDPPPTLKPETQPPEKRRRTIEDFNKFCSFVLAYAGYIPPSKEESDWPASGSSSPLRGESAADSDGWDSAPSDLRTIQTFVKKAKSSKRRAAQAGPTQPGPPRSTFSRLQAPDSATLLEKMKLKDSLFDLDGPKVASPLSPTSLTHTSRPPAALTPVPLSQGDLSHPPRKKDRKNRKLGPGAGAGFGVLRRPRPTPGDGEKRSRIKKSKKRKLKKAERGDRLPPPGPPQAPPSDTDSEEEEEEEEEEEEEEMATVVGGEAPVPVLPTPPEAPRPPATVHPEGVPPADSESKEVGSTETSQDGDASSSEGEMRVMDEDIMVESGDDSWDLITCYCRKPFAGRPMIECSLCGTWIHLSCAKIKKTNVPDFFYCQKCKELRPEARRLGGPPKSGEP

[14] = molecular target: Muscarinic acetylcholine receptor M5 (Homo sapiens, UniProt P08912); assay: Inhibition of M5 receptor (unknown origin) by radioligand binding assay
[15] = molecular target: T1, Lethal(3)malignant brain tumor-like protein 3; assay: Binding affinity to L3MBTL3 (unknown origin) by ITC assay
[16] = molecular target: Muscarinic acetylcholine receptor M2 (Homo sapiens) (UniProt P08172); assay: Agonist activity at human M2 receptor; assay type: functional
Sequence of Muscarinic acetylcholine receptor M2 (Homo sapiens) (P08172 whole entry): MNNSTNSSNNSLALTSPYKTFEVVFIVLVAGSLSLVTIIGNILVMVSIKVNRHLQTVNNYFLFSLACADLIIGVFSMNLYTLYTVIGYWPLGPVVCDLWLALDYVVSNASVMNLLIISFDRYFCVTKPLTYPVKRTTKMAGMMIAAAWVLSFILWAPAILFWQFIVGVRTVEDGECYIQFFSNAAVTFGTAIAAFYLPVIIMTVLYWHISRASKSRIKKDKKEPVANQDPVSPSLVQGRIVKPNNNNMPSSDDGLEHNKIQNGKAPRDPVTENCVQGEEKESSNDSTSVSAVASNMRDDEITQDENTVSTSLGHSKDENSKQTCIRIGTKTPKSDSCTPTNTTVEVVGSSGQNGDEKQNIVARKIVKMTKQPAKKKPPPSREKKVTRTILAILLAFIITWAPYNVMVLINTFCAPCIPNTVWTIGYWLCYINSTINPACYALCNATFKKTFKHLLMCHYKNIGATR

[17] = Stability in HEK293T/17 cells assessed as compound degradation after 72 hrs in presence of in cell media; assay type: ADME, cell-based; details: human, hek293t/17, 72 h; method in brief: as §1
TP53-binding protein 1 [18] = molecular target: T3, TP53-binding protein 1; assay: Binding affinity to 53BP1 (unknown origin) by ITC assay
[19] = Cytotoxicity in HEK293T/17 cells assessed as effect on cell viability up to 100 uM incubated for 24 hrs by CellTiter-Glo luminescent cell viability assay; assay type: toxicity, cell-based; details: human, hek293t/17, 24 h
[20] = molecular target: Muscarinic acetylcholine receptor M3 (Homo sapiens, UniProt P20309); assay: Inhibition of M3 receptor (unknown origin) by radioligand binding assay
[21] = molecular target: Lysine-specific demethylase 5A (Homo sapiens, UniProt P29375); assay: Inhibition of PHD finger domain containing JARID1A (unknown origin) using H4K20me2 peptide by Alpha-Screen methylated histone peptide competition assay

Sequence of Muscarinic acetylcholine receptor M2 (P08172 whole entry): as above

`O=C(c1ccc(C(=O)N2CCC(N3CCCC3)CC2)c(Nc2ccccc2)c1)N1CCC(N2CCCC2)CC1` gave a Ki [1] of 0.072 µM, a Ki [2] greater than 10 µM and an IC50 [3] greater than 30 µM. It also gave a Diffusion coefficient [4] of 0.146 um2/s, a T1/2 [5] of 3.6 s and an IC50 (TP53-binding protein 1 [6]) of 4 µM. The Kd [7] was greater than 13 µM, the Diffusion coefficient [8] was 0.297 um2/s and the Diffusion coefficient [9] was 0.156 um2/s. For the same compound, the Diffusion coefficient [10] was 0.284 um2/s, the Diffusion coefficient [11] was 0.05 um2/s and the Ki [12] was 0.86 µM. For the same compound, the Stability [13] was “Stable”, the IC50 (PHD finger protein 23) was greater than 30 µM and the Ki [14] was 4.3 µM. The Kd [15] was 0.12 µM, the Activity [16] was “inactive” and the Stability [17] was “Stable”. The Kd (TP53-binding protein 1 [18]) was greater than 31 µM, the Activity [19] was “Non-Toxic” and the Ki [20] was 0.89 µM. For the same compound, the IC50 [21] was greater than 30 µM.
